Assay outcomes (PubChem)
Only some compounds are listed: those with a hit (about 3.6% of all), similar ones and a draw of the others.
AHR act – AHR activators, primary screen, cell-based, luminescence, luciferase reporter, human; Aryl hydrocarbon receptor (Homo sapiens), P35869; AHR-responsive luciferase reporter cells; activation, % at 5 µM; hit rate 2.5% among 320,000; in the data active means activation above about 47%;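 further: 0% = vehicle wells and 100% = reference agonist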
Target sequence (P35869 whole entry, looked up): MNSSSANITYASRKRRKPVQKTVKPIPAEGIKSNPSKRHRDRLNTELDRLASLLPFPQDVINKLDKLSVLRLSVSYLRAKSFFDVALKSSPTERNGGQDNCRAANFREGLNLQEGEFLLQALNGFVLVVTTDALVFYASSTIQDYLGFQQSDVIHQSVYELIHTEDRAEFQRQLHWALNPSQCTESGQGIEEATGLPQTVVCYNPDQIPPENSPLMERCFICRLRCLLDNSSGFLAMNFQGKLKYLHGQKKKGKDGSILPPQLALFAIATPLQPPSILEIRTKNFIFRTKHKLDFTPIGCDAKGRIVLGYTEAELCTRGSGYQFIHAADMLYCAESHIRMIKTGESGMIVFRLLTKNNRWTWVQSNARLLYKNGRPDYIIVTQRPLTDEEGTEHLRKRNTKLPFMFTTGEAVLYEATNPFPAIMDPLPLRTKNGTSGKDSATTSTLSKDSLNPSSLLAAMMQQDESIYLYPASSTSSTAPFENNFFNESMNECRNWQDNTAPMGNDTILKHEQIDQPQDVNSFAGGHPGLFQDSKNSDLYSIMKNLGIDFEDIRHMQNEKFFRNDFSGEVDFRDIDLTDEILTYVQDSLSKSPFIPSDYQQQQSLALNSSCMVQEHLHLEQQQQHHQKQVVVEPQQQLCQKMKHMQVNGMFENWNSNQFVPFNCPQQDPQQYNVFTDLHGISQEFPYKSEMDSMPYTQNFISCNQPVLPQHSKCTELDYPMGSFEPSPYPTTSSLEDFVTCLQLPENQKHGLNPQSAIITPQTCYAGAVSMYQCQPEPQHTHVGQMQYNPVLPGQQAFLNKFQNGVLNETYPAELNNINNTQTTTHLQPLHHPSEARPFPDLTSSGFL
PERK inh – block of dimerizer-induced PERK translation repression, primary screen, PERK inhibitor project, CHO PERK-DD cells, SEAP luminescence, HTS; CHO PERK-DD fusion, SEAP luminescence translation reporter; Eukaryotic translation initiation factor 2-alpha kinase 3 (Homo sapiens), Q9NZJ5; hit rate 0.17% among 220,000; inhibition, % at 5.6 µM;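 active means inhibition above the mean inhibition of all tested compounds plus 3 SD, set separately per screening campaign, cut at about 2.9% in these data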;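 further: PERK kinase domain activated by AP20187 dimerizer at 100 nM; 0% = DMSO with dimerizer and 100% = rapamycin at 8.4 µM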
PolyA inhibitor – polyadenylation inhibitors in yeast reporter cells, primary screen, luminescence, S. cerevisiae. S. cerevisiae SKY197-pL101 polyadenylation reporter, beta-gal luminescence; efflux-impaired pdr1/pdr3 knockout yeast; score 100 = 6 SD above DMSO. hit rate 0.02% among 300,000. AID 1875, 2009. activity score, % at 12 µM;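 active means lowest replicate activity score at least 50, where 100 means six control SD above control mean; inconclusive means lowest score under 50 but half or more replicates reach 50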;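 further: yeast exposed to compound for 9 h at 30 °C; higher score means more reporter readthrough which indicates perturbed polyadenylation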
Hsp70 act – Hsp70 transcriptional activators, primary screen, cell-based, HeLa, Hsp70 promoter luciferase, luminescence, 10 µM; activation, % at 10 µM; HeLa Hsp70 promoter luciferase reporter; scaled: vehicle 0, proteasome-inhibitor control 100%; hit rate 0.04% among 200,000; AID 1203, 2008;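 active means activation above the mean across all tested compounds plus 3 SD, cutoff set per campaign, cut at about 5.5% in these data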;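 further: 100% = MG132 at 30 µM as the positive control and 0% = DMSO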
STAT3 act – IL-6 driven STAT3 reporter potentiators, primary screen, U3A cells, luciferase, luminescence, MLSCN library | hit rate 0.91% among 190,000 | AID 871, 2007 | IL-6 STAT3-luciferase reporter; 100% = signal with IL-6 EC80 alone | activation (% of control), % at 5.6 µM;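 active means activation above the screen-wide mean of compound activation plus 3 SD, cut at about 130% in these data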;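 further: 0% = background luminescence of wells with medium and substrate only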
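system = STAT3-luciferase reporter U3A cells | reagent = IL-6 stimulus at 33 ng/mL final | timing = 1 h compound pre-exposure, 6 h IL-6 stimulation, 37 °C | measured by = luminescence | evaluation = % activation versus median of IL-6-stimulated wells | control set = IL-6-only wells as 100% reference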
HSF1 inhib – HSF1 inhibitors in luciferase reporter cells, primary screen, cell-based, NIH3T3, luminescence. activity change, negative = inhibition, % at 7.5 µM (by protocol). hit rate 0.77% among 300,000. NIH3T3-HGL HSE-luciferase, MG132-induced, luminescence 8 h; stronger effect = lower value;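 active means more than half of replicate wells show activity change below -50%, luminescence cut by over half; inconclusive means some wells, but at most half, below -50%; inactive means no replicate well below -50%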;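 further: luciferase reports HSF-1 transcriptional activity via heat shock element; 0% = median of DMSO wells and -100% = zero luminescence signal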
Numbers without * were called inactive; ? = inconclusive; . = not tested or not shown.

SMILES | AHR act | PERK inh | PolyA inhibitor | Hsp70 act | STAT3 act | HSF1 inhib
CC(=O)NCCNc1nc2c(-c3cccc(C)c3)nnn2c2ccccc12 | 44 | . | -9 | . | . | 1
COc1ccc(/C=C/C2=CCN(Cc3ccc(OC)cc3)CC2)cc1 | -2 | 0 | 0 | 0 | 134* | 1
NS(=O)(=O)c1ccc(NC2=CC(c3ccc([N+](=O)[O-])cc3)N(c3ccc(S(N)(=O)=O)cc3)C2=O)cc1 (configuration not stated) | 2 | 0 | 3 | . | . | -4
CC(C)CCNC(=O)C1CCC(CNS(=O)(=O)c2ccc(Cl)cc2)CC1 (configuration not stated) | . | . | 1 | . | . | -12
Brc1ccc2ncnc(NCc3ccccc3)c2c1 | 18 | -1 | 16 | 0 | 69 | -34
Cc1ccccc1/C=N\NC(=O)c1ccccc1-n1cccc1 | 68* | 0 | 4 | 0 | 104 | 7
COc1ccc(NC(=O)N(C)C[C@H]2Oc3c(NC(=O)C4CC4)cccc3C(=O)N([C@H](C)CO)C[C@@H]2C)cc1 | 0 | . | . | . | . | .
CCOC(=O)c1cc(C#N)c(NCc2ccccc2)nc1C | 1 | 0 | -15 | 0 | 113 | -72*
COc1ccc(/C=C/C2=Nc3ccccc3NC(C)(C)C2)cc1OC | 28 | -1 | 11 | . | . | -4
CCN1CCN(C(=O)CCc2nnc(CCc3ccccc3OC)o2)[C@@H](C)C1=O | 0 | . | 6 | . | . | -40
CCOc1ccccc1C(=O)Nc1cc(C)ccc1NC(=O)c1ccco1 | 68* | . | 12 | . | . | -1
CCCCC(=O)Nc1nc(C)c(-c2csc(Nc3cc(Cl)ccc3OC)n2)s1 | 70* | 0 | -1 | 0 | 104 | -3
Cc1cccc(-c2ocnc2C(=O)Nc2ccccc2NC(=O)c2ccccn2)c1 | 56* | . | -21 | . | . | 6
CCC(=O)N1CCc2nc(-c3ccccc3)sc2C1 | -2 | . | 13 | . | . | 7
Cc1cccc2sc(NC(=O)[C@H](C)N3C(=O)C4CC=CCC4C3=O)nc12 (some centres not stated) | 18 | 0 | -12 | . | . | -56*
Cc1ccc(O)c(-c2cc(-c3cccc(Br)c3)n[nH]2)c1 | 70* | 1 | 14 | 0 | 100 | 44
CCOC(=O)c1c(C)oc2cc(Br)c(OC(=O)N3CCOCC3)cc12 | 52* | 0 | 12 | 0 | 102 | 15
Oc1cccc(C=Nc2cccc3ccccc23)c1O | 51* | . | 10 | . | . | 6
Cc1cc(NCCCn2ccnc2)n2nc(C)c(-c3ccccc3)c2n1 | 112* | -1 | 11 | 0 | 117 | 1
O=C(NCc1ccccc1)C1CCCN(S(=O)(=O)c2cccc3nsnc23)C1 (configuration not stated) | 3 | . | 9 | . | . | -72*
Cc1cc(C(=O)COC(=O)c2ccc[nH]c2=O)c(C)n1-c1ccccc1F | 7 | 0 | 8 | . | . | -51*
Cc1ccc(N2C(=O)NC(NS(=O)(=O)c3ccccc3)(C(F)(F)F)C2=O)cc1 (configuration not stated) | 0 | . | 7 | . | . | -79*
O=c1cc(CN2CCc3ccccc32)nc2sccn12 | 28 | 0 | 25 | 0 | 134* | -7
CCOCCn1c(=NC(=O)CSCC(=O)N2CCOCC2)sc2cc(OC)ccc21 | 4 | . | 19 | . | . | 1
CS/C(N)=N/N=C/c1cc(Br)cc(Br)c1O | 66* | 1 | -14 | . | . | -1
C/C(=N\NC(=O)c1cc(C2CC2)nc2ccccc12)c1ccc(O)cc1O | 10 | . | 3 | . | . | 1
Cc1ccc(-c2cc(N)n(Cc3ccc(Cl)cc3)n2)cc1 | 56* | -1 | 14 | 0 | 67 | 11
Cc1ccc(C(=O)c2c3ccc(C(F)(F)F)cc3nn2CCC(N)=O)cc1 | 65* | . | 8 | . | . | 1
Cc1oc(-c2ccc3c(c2)OCCO3)cc1C(=O)O | -10 | -1 | -15 | 0 | 50 | -72*
